High-throughput results (PubChem)
The full list was thinned out, with hits kept by preference.
Insulin prom act: activators of insulin promoter-driven GFP, primary screen, imaging, TRM-6 cells, eGFP reporter, cell count | activation, % at 2 µM | plate-scaled: unstimulated 0, stimulated control 100 | 0.81% of 130,000 active;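 active = activation at 2 µM above a set limit, confirmed on inspection of the cell images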;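 note: share of cells whose green reporter signal exceeds an intensity cutoff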
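Test system: human fetal islet-derived TRM-6 cells with tamoxifen-inducible insulin promoter–eGFP reporter. Compound dosing: 2 µM final, single concentration. Incubation: tamoxifen pre-incubation 15 h overnight, then compound exposure 48 h at 37 °C. Signal: fixed-cell fluorescence microscopy, eGFP plus Hoechst.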
Numbers without * were called inactive.

SMILES	Insulin prom act
Cc1ccnc(NC(=O)CCC(=O)N(CC(=O)NCc2ccccc2)Cc2cccs2)c1	138.9
CC(=O)Nc1ccc(Oc2ncccn2)c(Cl)c1	-9.4
COc1cccc(C(=O)Nc2ccc(Cl)c(C(F)(F)F)c2)c1	7.7
CCc1ccc(-c2csc3ncn(CC(=O)N4CCOCC4)c(=O)c23)cc1	0.0
COc1cc(S(=O)(=O)Nc2ccc(C)cc2)ccc1N=Cc1c(C)[nH]n(-c2ccccc2)c1=O	-72.0
COc1ccc(Cl)cc1NC(=O)c1ccco1	-6.1
Cc1c(NS(=O)(=O)N2CCCCC2)c(=O)n(-c2ccccc2)n1C	7.1
O=C(c1ccccn1)c1cc2ccccc2n1S(=O)(=O)c1ccccc1	3.4
CCCCN(C(=O)Cn1nnc2ccccc21)C(C(=O)NCCOC)c1ccccc1 (stereo not given)	218.9
Cc1cc(C2C(C#N)=C(N)SC(N)=C2C#N)c(C)s1	184.6
CCn1nc(C(=O)Nc2nc3ccccc3[nH]2)c2ccccc2c1=O	107.7
Cc1cc(C(=O)NC(C)Cc2ccccc2)cc(C)c1[N+](=O)[O-] (stereo not given)	7.1
O=C(Nc1ccc(Cl)cc1C(=O)Nc1ccc(Br)cn1)c1ccco1	600.0*
O=C(O)C1Nc2c(O)cc(Cl)c([N+](=O)[O-])c2C2C=CCC12 (stereo not given)	0.0
O/N=C/c1ccccc1Oc1ccccc1	3.3
Cc1ccnc(SCC(=O)N2CCc3ccccc3C2)n1	0.0
Cc1nn(C)cc1CNC(=O)C1(C)CC1(Cl)Cl (stereo not given)	8.3
CN1/C(=C\C=Nc2ccc3ccccc3c2)C(C)(C)c2ccccc21	6.5
O=C(CSc1nc2ccccc2o1)N/N=C/c1ccccc1	3.3
COC(=O)C1CN(S(=O)(=O)c2ccc(C)cc2)CCN1S(=O)(=O)c1ccc(C)cc1 (stereo not given)	136.4*
Cc1ccc(N2C(=O)c3cccc4c(Oc5ccccc5[N+](=O)[O-])ccc(c34)C2=O)c(C)c1	0.0
COc1cc2cc(CN(Cc3cccs3)C(=S)Nc3cccc(C)c3)c(=O)[nH]c2cc1OC	353.8*
CC(=O)NC(CCS(C)(=O)=O)C(=O)Nc1nc(C)cs1 (stereo not given)	750.0*
Cc1nn(C)c(Cl)c1C(N)=O	0.0
COc1ccc(NC(=O)c2cncc(Br)c2)cc1S(N)(=O)=O	-6.7
SMILES	Insulin prom act
CCCCC(=O)Nc1ncc2c(n1)CC(C)(C)CC2=O	-5.6
O=C(c1ccc([N+](=O)[O-])cc1)N1CCSC1c1cccc(Cl)c1 (stereo not given)	7.7
CC(C)(C)OC(=O)N1CCN(c2ccc(CNC(=O)c3ccc(Cl)cc3)cc2)CC1	0.0
Cc1ccc(S(=O)(=O)Nc2c(C)n(C)n(-c3ccccc3)c2=O)cc1C(=O)NCc1ccccn1	142.9*
Cc1sccc1C1C(C#N)=C(N)SC(N)=C1C#N	276.2
CCCCNC(=O)CNC(=S)N(Cc1cc(OC)c(OC)c(OC)c1)C1CCCC1	3.6
c1ccc(CC2CCN(C3=Nc4cccc5cccc3c45)CC2)cc1	82.9*
COc1cc2c(cc1NC(=O)CSc1cccc[n+]1[O-])oc1ccccc12	0.0
Cc1ccc(N2C(=O)CN(Cc3sccc3C)C2=S)cc1C	-3.2
COc1ccc(N=Cc2sc(O)c3ccccc23)cc1	0.0
COc1cc2c(cc1NC(=O)CSCC(=O)O)oc1ccccc12	-7.1
CCCCOC(=O)c1ccc(NC(=O)CSc2nnnn2C)cc1	7.3
Oc1ccc2ccccc2c1C=Nc1cc(C(F)(F)F)ccc1N1CCCC1	-7.1
COCCN(CC(=O)NCC1CCCO1)C(=O)CCC(=O)Nc1ccccn1 (stereo not given)	113.3
COc1cccc(NC(=O)Cn2c(=O)n(CC3CCCO3)c(=O)c3ccccc32)c1 (stereo not given)	185.7
CC(C)(C)OC(=O)N1CCCC1C(=O)NCCc1ccccc1 (stereo not given)	9.1
O=C1c2cccnc2C(=O)N1Cc1ccc(F)cc1	7.1
COCCSc1nnc(NC(=O)c2cc(C(=O)OC)cc([N+](=O)[O-])c2)s1	7.1
COc1cc(/C=N\NC(=O)c2ccc(Cn3cc(Br)c([N+](=O)[O-])n3)o2)cc(OC)c1O	0.0
CCCOc1ccc(CN(CCC#N)C(=S)NC(=O)c2ccccc2)cc1	3.7
Cc1cc(C)cc(Oc2ccccc2/C=N\O)c1	223.3*
CCN(CC)c1ccc2c(c1)oc(=O)c1c(Cl)cc(=O)oc12	219.0
Cc1ccc(S(=O)(=O)NC2=NCN(C3CCCCC3)CN2)cc1	125.0*
CCOC(=O)N1CCC(Nc2c(-c3ccccc3)c(=O)c2=O)CC1	85.9*
CCN(Cc1ccccc1)C(=O)C(C)OC(=O)c1cc(S(=O)(=O)Nc2c(C)n(C)n(-c3ccccc3)c2=O)ccc1C (stereo not given)	107.1
SMILES	Insulin prom act
COc1ccc(N2CCN(S(=O)(=O)c3cccs3)CC2)cc1	500.0*
COc1ccc2c(c1)c(=O)c(C(=O)c1ccccc1)cn2Cc1ccc(C)cc1	-7.3
CC(C)OC(=O)C1C(=O)CC(C)(O)C(C(=O)OC(C)C)C1c1cccc(O)c1 (stereo not given)	0.0
CC(C)CNc1cc(Cl)c(S(=O)(=O)NCC(C)C)cc1C(=O)O	0.0
Cc1ccc(CSC2=NCCN2S(=O)(=O)c2ccccc2)cc1	464.3*
CSC(=NNC(=O)c1ccc(O)cc1)SC	5.1
CC(C)c1ccc(NC(=O)C(c2ccccc2)N2CC(=O)Nc3ccccc32)cc1 (stereo not given)	4.8
CC1CC(C)CN(S(=O)(=O)c2ccc(NC(=O)C3COc4ccccc4O3)cc2)C1 (stereo not given)	925.0*
Cc1cccc(NS(=O)(=O)c2ccc3c(c2)OCCO3)c1	-7.1
O=S1(=O)C=C(Sc2nnc(-c3ccccc3)o2)c2ccccc21	270.4*
CC(C)N(C(=O)c1ccc2nc3c4ccccc4c4ccccc4c3nc2c1)C(C)C	347.6
O=C1C2C3C=CC(C3)C2C(=O)N1/N=C/c1cn(Cc2ccccc2)c2ccccc12 (stereo not given)	-5.0
Clc1ccc(CNc2nc(CN3CCOCC3)nc3scc(-c4ccccc4)c23)cc1	-6.7
CCOC(=O)N1CC=C2C(C#N)=C(N)C(C#N)(C#N)[C@H](c3ccccc3OCC)[C@H]2C1	-9.1
CCOc1ccc(NS(=O)(=O)c2ccc(OC)c(NC(=O)c3ccc4c(c3)OCCO4)c2)cc1	0.0
CCC(c1nnnn1C1CCCC1)N1CCN(c2cccc(OC)c2)CC1 (stereo not given)	7.7
Cc1cc(=O)[nH]c(N/N=C/c2ccc(Br)s2)n1	0.0
COc1cccc(/C=N/NC(=O)CN2CC(c3ccccc3)CC2=O)c1O (stereo not given)	-7.7
COc1ccc(N=C2S/C(=C\c3cccs3)C(=O)N2CC(C)C)cc1	-3.3
C=CCn1c(CNC(=O)c2ccco2)nnc1SCC(=O)N1c2ccccc2Sc2ccccc21	103.3*
COP(C)(=O)c1c(C)nn(-c2ccccc2)c1C (stereo not given)	83.6*
Cc1cc(C)n(CC(=O)n2c3ccccc3c3ccccc32)n1	-3.7
CC(=O)Nc1ccc(S(=O)(=O)NCc2csc(-c3cccnc3)n2)cc1	-43.0
O=S(=O)(NC1CCCCC1Nc1ccccc1)c1ccccc1 (stereo not given)	-3.3
Fc1ccc(-c2cc(C(F)(F)F)n3ncnc3n2)cc1	235.3*
COC(=O)c1cccnc1NC(=S)NNC(=O)c1ccccc1	-7.0
c1ccc(-c2cc(-c3nnc4n3N=C(c3ccc5ccccc5c3)CS4)[nH]n2)cc1	-4.2
COc1cc2c(cc1NC(=O)c1cncc(Br)c1)oc1ccccc12	443.8*
COc1cc(OC)cc(C(=O)NCCNC(=O)c2ccco2)c1	371.4
Cc1cc(NC(=O)CCC(=O)N(c2ccccc2)C(C(=O)NC2CCCCC2)c2cccs2)no1 (stereo not given)	323.3
